LMPTP inh = LMPTP phosphatase inhibitors, primary screen, biochemical, fluorescence intensity, uHTS. inhibition, % at 20 µM. actives 0.22% (n = 360,000). recombinant LMPTP-A, OMFP fluorogenic substrate. AID 651560, 2012;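 active means compounds that cut the enzyme signal by at least half of the control window in the single-dose screen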;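 further: plate controls were DMSO wells with enzyme plus substrate for no effect and substrate without enzyme for full effect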
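Test system: LMPTP-A phosphatase enzyme. Amount: LMPTP-A at 0.625 nM final in the reaction. Reagent: OMFP substrate, 400 µM final. Times: 50 min at room temperature. Signal: endpoint fluorescence intensity from OMFP dephosphorylation. Read-out basis: % inhibition. Benchmarks: no-enzyme and uninhibited controls.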
STEP block = STEP phosphatase inhibitors, primary screen, biochemical, fluorescence intensity, uHTS; Tyrosine-protein phosphatase non-receptor type 5 (Homo sapiens), P54829; recombinant STEP, OMFP fluorogenic substrate; inhibition, % at 20 µM; actives 0.25% (n = 360,000); AID 588621, 2011;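 active means inhibition at 20 µM, scaled per plate between control wells, above about 37%, limit read from the data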;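 further: 0% = DMSO with enzyme and substrate and 100% = substrate only without enzyme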
Target sequence (P54829 whole entry, looked up): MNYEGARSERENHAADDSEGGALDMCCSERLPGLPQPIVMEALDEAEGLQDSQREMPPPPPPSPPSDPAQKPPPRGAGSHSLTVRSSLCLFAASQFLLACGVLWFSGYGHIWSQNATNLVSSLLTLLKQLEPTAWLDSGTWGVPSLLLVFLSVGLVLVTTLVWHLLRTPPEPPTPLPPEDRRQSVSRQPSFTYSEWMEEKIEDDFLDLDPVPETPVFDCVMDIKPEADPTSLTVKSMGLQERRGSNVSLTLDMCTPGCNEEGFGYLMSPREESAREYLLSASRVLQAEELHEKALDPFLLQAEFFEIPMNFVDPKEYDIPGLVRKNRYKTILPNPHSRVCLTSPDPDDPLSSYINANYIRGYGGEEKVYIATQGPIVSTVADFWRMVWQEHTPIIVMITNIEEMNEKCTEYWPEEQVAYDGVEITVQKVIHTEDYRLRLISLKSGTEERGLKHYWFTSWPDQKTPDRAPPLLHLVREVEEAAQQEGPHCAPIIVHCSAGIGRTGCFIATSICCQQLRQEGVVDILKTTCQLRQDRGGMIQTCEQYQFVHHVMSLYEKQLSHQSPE
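Also added – OMFP at 25 µM · Test system – STEP tyrosine phosphatase · Technique – FITC-channel fluorescence of OMFP product · Schedule – 20 min at room temperature, dark · Evaluation – control-normalized % inhibition with plate pattern correction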
DNMT1 inh = human DNMT1 methyltransferase inhibitors, primary screen, biochemical, molecular beacon, fluorescence, HinP1I cleavage, uHTS; inhibition (reported as % activation of signal), % at 10 µM; AID 588458, 2011; actives 0.83% (n = 360,000); DNA (cytosine-5)-methyltransferase 1 (Homo sapiens), P26358; in the data active means inhibition above about 50%
Scp-1 inhibitor = Scp-1 phosphatase inhibitors, primary screen, biochemical, colorimetric, uHTS; inhibition, % at 20 µM; Carboxy-terminal domain RNA polymerase II polypeptide A small phosphatase 1 (Homo …; Recombinant Scp1, phosphopeptide, malachite green phosphate absorbance; actives 0.88% (n = 340,000);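 active means inhibition above about 50% at 20 µM, limit read from the data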;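 further: plate controls were DMSO wells with enzyme for no effect and wells lacking enzyme for full effect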
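Test system: SCP-1 phosphatase catalytic domain, residues 76-261 | Compound dosing: One concentration, 20 µM, with 1.0% DMSO | Schedule: 45 min room-temperature reaction, 5 min colour, 30 min stabiliser | Detection: Absorbance at 630 nm | Read-out basis: % inhibition of SCP-1 phosphate liberation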
SUMO1-SIM PPI = modulators of SUMO1 protein-protein interactions, primary screen, biochemical, uHTS; Small ubiquitin-related modifier 1 (Homo sapiens), P63165; actives 0.33% (n = 360,000); inhibition, % at 20 µM; SUMO1 binding to a labelled peptide, TR-FRET, 1 h; in the data active means inhibition above about 37%
Scp-1 conf = Scp-1 phosphatase inhibitors, retest, confirmation, biochemical, colorimetric, single concentration | recombinant SCP-1 catalytic domain, phosphate release, malachite green absorbance | shares compounds with Scp-1 inhibitor | AID 540281, 2011 | actives 61% (n = 2,500) | inhibition, % at 20 µM;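 further: plate controls were DMSO with enzyme for no effect and buffer wells lacking enzyme for full effect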
Scp-1 MG ctr = colorimetric readout interference by compounds, confirmation, artefact control for Scp-1 inhibitor project, biochemical, single concentration | 2,500 tested, under 10 active | shares compounds with Scp-1 inhibitor | apparent inhibition (interference), % at 20 µM | Colorimetric interference counterscreen, malachite green absorbance 630 nm;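 further: compounds added after enzyme reaction finished so only phosphate colour detection is probed; plate controls were DMSO wells with completed Scp-1 reaction for no effect and substrate wells lacking enzyme for full effect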
Scp1 DSF = Scp-1 binding by thermal shift, confirmation, orthogonal assay for Scp-1 inhibitor project, biophysical, differential scanning fluorimetry | shares compounds with Scp-1 inhibitor | Recombinant SCP1, Sypro Orange thermal shift Tm | thermal shift relative to vanadate control, % at 40 µM | actives 25% (n = 1,500);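 active means substances whose mean melting-temperature shift, as a percentage of the reference inhibitor's shift, reaches about 5.3%, limit read from the data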;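 further: 0% = Tm of DMSO wells and 100% = Tm with sodium orthovanadate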
* = called active by the depositor; / = no result shown. Sampled rows, rich in hits. Any-hit rate of the full collection: about 1.7%.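 How the source made its calls, unless noted: active means inhibition of at least 30% at 20 µM; inactive means the rest.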

SMILES	LMPTP inh	STEP block	DNMT1 inh	Scp-1 inhibitor	SUMO1-SIM PPI	Scp-1 conf	Scp-1 MG ctr	others
O=C(N/N=C/c1cc(Br)ccc1O)c1ccncc1	0	-3	0	-17	-4	/	/
CN(CCO)c1cnccn1	-3	-3	2	-3	0	/	/
Cc1ccnc2nc(C(=O)OCC(=O)c3ccc(NC(=O)CC(C)C)cc3)nn12	2	1	-8	27	0	/	/
Cc1cc(C)c2c(n1)SCC(=O)N2CC(=O)Nc1ccccc1Cl	-1	-1	-1	2	1	/	/
COc1ccccc1OCCCCn1ncc2ccc(OC)c(OC)c2c1=O	-1	-1	-1	-4	-2	/	/
O=C(Cn1c(=O)oc2cc(S(=O)(=O)N3CCCC3)ccc21)N1CCN(c2ccccc2)CC1	0	5	0	69*	2	-2	-16
O=C(N/N=C\C=C\c1ccc(Br)cc1)c1ccc2c(c1)OCO2	57*	98*	81*	95*	45*	94*	-4	Scp1 DSF=-3
CCCc1nc(SCc2ccc(OCC)cc2)n[nH]1	-2	-1	2	-9	-3	/	/
O=C(Nc1cccc(Cl)c1)c1csc(COCCO)n1	0	2	-1	/	1	/	/
Cc1cc(Br)c2c(c1)[C@](O)(c1cn(C)c3ccccc13)C(=O)N2C	0	/	/	/	9	/	/
O=C(COc1ccc(OCc2ccccc2)cc1)NC1CCOC1=O (stereo not drawn)	-2	-1	-2	85*	2	-19	-19
COc1ccc(-n2c(C)cc(/C=C3\C(=O)NN(c4ccccc4)C3=O)c2C)cc1	2	-1	-13	-6	-17	/	/
CCOC(=O)c1c(-c2ccco2)csc1NC(=O)COC(=O)c1cnccn1	4	2	13	60*	10	29	-24
CC(=O)c1ccc(N2C(=NC(=O)CCc3ccccc3)SC3CS(=O)(=O)CC32)cc1 (stereo not drawn)	-1	0	-3	-7	-4	/	/
O=C(NC1CCCC1)c1ccc2nc[nH]c2c1	-2	-3	-6	-2	-1	/	/
CCOc1cc(Br)c(Br)c(C=Nc2ccc(NC(C)=O)cc2)c1O	7	13	8	75*	-7	72*	-14	Scp1 DSF=2
Cc1ccc(C(=O)O)cc1NC(=S)NC(=O)c1ccc(COc2ccccc2)cc1	2	9	3	50*	-3	37*	-26	Scp1 DSF=-8
Cc1ccccc1C(=O)NCC(=O)OC(C)C(=O)Nc1cccc(S(=O)(=O)N2CCOCC2)c1 (stereo not drawn)	0	-2	2	-4	0	/	/
NC(=O)c1ccsc1NC(=O)COC(=O)c1cc(Cl)ccc1O	4	2	-8	1	-1	/	/
Cn1nnnc1Sc1ncnc2scc(-c3ccccc3C(F)(F)F)c12	-1	-1	8	55*	5	-16	-28
N/C(=N\NC(=O)c1cccc(F)c1)c1cc2ccccc2oc1=O	0	13	3	53*	-24	72*	-17	Scp1 DSF=-2
Cc1ccccc1NC(=O)C1c2cccc[n+]2CC(=O)N1c1c(C)cccc1C (stereo not drawn)	-1	3	-14	89*	-2	91*	-9	Scp1 DSF=0

Screens deposited in PubChem by Sanford-Burnham Center for Chemical Genomics.
